# Experimental data collected from several papers.
# Protocols differ between the studies behind these lines.
# Cell line: OVCAR-8
# Observed: cell growth or viability
Structure (SMILES),assay,conditions,endpoint,result
COc1ccc(-c2ccc(-c3ccc(C(=N)N)nc3)s2)cc1Cl,SRB,,GI50,2600 nM
O=C1Nc2ccccc2C1=NNc1nnc2n1N=C(c1ccccc1)CS2,SRB,10 µM,inhibition,41%
COc1cccc(Oc2ccccc2NC(=O)CNC(=O)c2cccc3ccccc23)c1,SRB,48 h,GI50,692 nM
COc1cc(-c2ccc(-c3ccc(C(=N)N)nc3)s2)cc(OC)c1OC,SRB,,GI50,2300 nM
S=C([S][Au-][P+](CCCCCC[P+]([Au-][S]C(=S)n1cccn1)(c1ccccc1)c1ccccc1)(c1ccccc1)c1ccccc1)n1cccn1,,,GI50,696 nM
COc1ccc(C(=O)/C=C/c2cccc(Cl)c2Cl)cc1S(N)(=O)=O,SRB,10 µM,inhibition,164%
Cc1cc(C)n(C(=S)[S][Au][PH](CCCCCC[PH]([Au][S]C(=S)n2nc(C)cc2C)(c2ccccc2)c2ccccc2)(c2ccccc2)c2ccccc2)n1,,,GI50,597 nM
COc1ccc(C(=O)/C=C/c2cccc(Cl)c2)cc1S(N)(=O)=O,SRB,48 h,GI50,2800 nM
